Data on five compounds can be found in article PMC6467801 (Journal of medicinal chemistry, 2018).

Data set [1] has as its target T1, full length WT SHP2 GST-fusion protein (Homo sapiens, UniProt Q06124).
T1 sequence (Q06124 1-593): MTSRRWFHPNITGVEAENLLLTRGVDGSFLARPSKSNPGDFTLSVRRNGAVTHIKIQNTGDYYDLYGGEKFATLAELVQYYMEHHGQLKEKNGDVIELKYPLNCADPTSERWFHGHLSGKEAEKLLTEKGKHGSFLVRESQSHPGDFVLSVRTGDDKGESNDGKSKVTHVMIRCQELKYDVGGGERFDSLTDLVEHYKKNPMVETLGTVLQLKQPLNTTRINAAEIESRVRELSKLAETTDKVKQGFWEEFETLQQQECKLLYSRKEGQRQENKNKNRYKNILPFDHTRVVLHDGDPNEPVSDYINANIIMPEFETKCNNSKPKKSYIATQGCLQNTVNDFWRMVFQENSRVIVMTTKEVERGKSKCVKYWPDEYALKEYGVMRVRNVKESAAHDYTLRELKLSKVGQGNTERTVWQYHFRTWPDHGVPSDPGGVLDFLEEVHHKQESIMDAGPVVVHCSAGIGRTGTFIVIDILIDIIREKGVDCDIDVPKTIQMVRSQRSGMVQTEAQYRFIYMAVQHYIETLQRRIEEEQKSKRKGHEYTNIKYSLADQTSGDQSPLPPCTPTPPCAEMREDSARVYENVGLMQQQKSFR
The data set can be described thus: Fluorescence titration. Type of data set: binding. The conditions noted are these: SHP2 3.0 µM, dose-dependent. The method, boiled down: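 GST-fusion full-length WT SHP2 was held at 3.0 μM in 20 mM Tris-HCl, pH 7.5, and titrated with rising test compound. Excitation was 295 nm and emission was read 360–500 nm. Inhibitor-alone fluorescence was subtracted. Relative intensity was plotted against log molar concentration. Three independent experiments; mean ± SD of triplicates from one representative run.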

The subject of a further data set is H661 cells. The data set is described as follows: Cell cycle analysis, propidium iodide staining and FACS. The conditions noted are these: 10 and 20 μM, 24 hours. In kind it is cell-based, human. The method, boiled down:
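H661 cells (PTPN11 N58S/+) were treated with test compound at 0, 10 or 20 μM, stained with propidium iodide and analysed by FACS. Profiles are representative of three independent experiments.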

For the next data set, the target named is T2, His-tagged SHP2 (Homo sapiens, UniProt Q06124).
T2 sequence (Q06124 1-593): T1 sequence (Q06124 1-593)
The data set is described as follows: Thermal shift assay. Type of data set: binding. Conditions: 5, 10, 60 µM. The method, boiled down: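 His-tagged SHP2 (1 µg) in 50 mM Tris-HCl pH 8.0, 500 mM NaCl, 50 mM imidazole was mixed with 5x Sypro Orange stock, 20 µl reaction. Test compound in DMSO was added to 5, 10 or 60 µM final; 1% DMSO served as control. Samples were heated 22–95 °C in 1 °C steps every 50 sec, and Tm was taken from melting curves. Mean ± SD of three independent experiments.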

Data set [2] deals with SHP2 (full length WT, E76K, PTP domain). The data set can be described thus: Phosphatase assay with pNPP as the substrate. Type of data set: biochemical. The conditions noted are these: 1 at 10 μM; any form of SHP2 protein. The method, boiled down:
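SHP2 enzyme (0.1 μg; full-length WT, E76K or PTP domain) was incubated with test compound for 15 min at 37 °C in 25 mM Tris-HCl pH 7.4, 50 mM NaCl, 5 mM DTT, 2.5 mM EDTA. pNPP was added to 0.9 mg/ml final and incubated a further 15 min at 37 °C. Read-out was OD405. Three independent experiments.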

In data set [3] the test system is Ba/F3 cells. The data set is described as follows: IL-3 dependent cell proliferation. Type of data set: cell-based, murine. Conditions: IL-3 1.0 ng/mL, 48 hours. Put shortly:
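Cell numbers were read 48 hours after treatment with the One Solution Cell Proliferation Assay kit. Three experiments; mean ± SD of triplicates from one representative experiment.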

The subject of data set [4] is myeloid progenitors from PTPN11 E76K/+ mice. The data set can be described thus: Colony-forming unit assay, mouse bone marrow cells. Conditions: GM-CSF 1.0 ng/mL, 7 days, vs WT control cells. Type of data set: cell-based. Put shortly:
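Bone marrow from Ptpn11E76K/+/Mx1-Cre+ and Ptpn11+/+/Mx1-Cre+ mice was plated at 2×10^4 cells/mL in 0.9% methylcellulose IMDM (30% FBS, glutamine, β-mercaptoethanol, GM-CSF 1.0 ng/mL) with graded test compound or DMSO. Cultures ran 7 days at 37 °C in 5% CO2. Myeloid colonies (CFU-GM, CFU-M) were counted and normalized to WT DMSO colonies. Mean ± SD of three independent experiments.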

For a further data set, the system named is H596 cells (WT PTPN11). The data set can be described thus: Lung cancer cell proliferation. Type of data set: cell-based, human. Conditions: 48 hours, dose-dependent. Put shortly:
(§1)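 Human lung cancer H661 (PTPN11 N58S/+) and H596 (WT PTPN11) cells were exposed to graded test compound for 48 hours, with DMSO controls. Cell number was measured by One Solution Cell Proliferation Assay kit. Three experiments; mean ± SD of triplicates from one representative experiment.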

Data set [5] concerns myeloid blasts from JMML patients with the PTPN11 E76K/+ mutation. The data set is described as follows: Colony-forming unit assay, JMML patient cells. In kind it is cell-based, human. Conditions: GM-CSF 1.0 ng/mL, 14 days.
The next data set concerns the target T3, full length SHP2 (Homo sapiens, UniProt Q06124).
T3 sequence (Q06124 1-593): T1 sequence (Q06124 1-593)
The data set can be described thus: In vitro phosphatase activity assay, phospho-peptide substrate, Malachite Green. Type of data set: biochemical. The conditions noted are these: for inhibition of SHP2 phosphatase activity (qualitative): phospho-peptide substrate. Put shortly:
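Purified full-length SHP2 (0.1 μg) was preincubated with test compound for 30 min at room temperature in 25 mM Tris-HCl pH 7.4, 50 mM NaCl, 5 mM DTT, 2.5 mM EDTA. Phospho-peptide (also an N-SH2 activator) was added to 50 µM final and incubated 30 °C, 30 min. Freed phosphate was read by Malachite Green at OD620. Lineweaver-Burk used 0, 10, 20 μM; mean ± SD, three experiments.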

Data set [6] has as its system mouse embryonic fibroblasts (WT, PTPN11 knockout, PTPN11 E76K/+). The data set is described as follows: MEF proliferation. Type of data set: cell-based. Conditions: 6 μM. Put shortly: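 Ptpn11 fl/fl and +/+ MEFs were infected with adeno-Cre, then treated with test compound at 6 μM or DMSO. Growth was measured at 24, 48 and 72 h with the One Solution Cell Proliferation kit, and SHP2 loss was confirmed by immunoblot. Ptpn11 E76K/+ and +/+ MEFs at 6 μM were counted with the same kit. Three experiments; mean ± SD of triplicates from one representative.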

For the next data set, the system named is H661 cells (PTPN11 N58S). The data set is described as follows: Lung cancer cell proliferation. Conditions: 48 hours, dose-dependent; more sensitive than H596. Type of data set: cell-based, human. Put shortly:
as §1

Data set [7] relates to Ba/F3 cells. The data set is described as follows: IL-3-induced signaling, immunoblotting of p-Erk, p-Akt, p-Jak2, p-Stat5. In kind it is cell-based, murine. Conditions: 4 hours pretreatment, IL-3 2.0 ng/mL, dose-dependent. The method, boiled down: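 Ba/F3 cells were starved overnight in serum- and cytokine-free RPMI1640, given test compound for 4 h, then stimulated with IL-3 2 ng/mL. Stimulation was 10 min for the dose series, or a time course at 20 µM. Cells were lysed in RIPA with NaF, Na3VO4 and protease inhibitors. 50 μg protein per lane went through SDS-PAGE and phospho-antibody immunoblotting with ECL. Blots were reprobed for total proteins. Three independent experiments.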
(In general: A western blot detects proteins with antibodies after separation by electrophoresis.)

For the next data set, the system named is cells. The data set is described as follows: Acute toxicity in cells. In kind it is cell-based.
The next data set concerns the target full length SHP1 (Homo sapiens, UniProt P29350). The data set is described as follows: In vitro phosphatase activity assay, phospho-peptide substrate, Malachite Green. Type of data set: biochemical. The conditions noted are these: data not shown.

full length SHP1, sequence (P29350 whole entry): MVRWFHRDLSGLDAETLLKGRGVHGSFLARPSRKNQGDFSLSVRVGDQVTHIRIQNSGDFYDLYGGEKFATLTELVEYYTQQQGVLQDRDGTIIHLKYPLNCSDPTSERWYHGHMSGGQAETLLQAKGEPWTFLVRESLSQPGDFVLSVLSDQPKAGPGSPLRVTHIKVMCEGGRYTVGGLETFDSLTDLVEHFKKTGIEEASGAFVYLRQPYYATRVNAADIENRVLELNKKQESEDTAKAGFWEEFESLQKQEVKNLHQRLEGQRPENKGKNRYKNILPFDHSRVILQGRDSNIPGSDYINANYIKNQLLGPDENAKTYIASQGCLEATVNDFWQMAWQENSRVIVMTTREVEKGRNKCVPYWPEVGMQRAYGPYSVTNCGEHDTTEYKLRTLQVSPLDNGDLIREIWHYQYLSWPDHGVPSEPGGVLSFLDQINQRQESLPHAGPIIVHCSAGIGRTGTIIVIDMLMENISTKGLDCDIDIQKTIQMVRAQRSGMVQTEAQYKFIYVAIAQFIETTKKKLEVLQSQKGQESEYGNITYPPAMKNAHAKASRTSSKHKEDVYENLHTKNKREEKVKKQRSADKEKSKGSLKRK

For `CCOc1cc(O)c(C(=O)/C=C/c2ccc(Cl)cc2Cl)cc1CN1CCC=C(n2c(=O)[nH]c3ccccc32)C1` [compound 1, (E)-1-(1-(5-(3-(2,4-dichlorophenyl)acryloyl)-2-ethoxy-4-hydroxybenzyl)-1,2,5,6-tetrahydropyridin-3-yl)-1H-benzo[d]imidazol-2(3H)-one], the “quenching of SHP2 fluorescence” value in [1] is listed as “strong quenching”. The cell cycle change entry with H661 cells was “pronounced G2/M arrest”. For the same compound, the “shift in melting temperature (Tm)” value on His-tagged SHP2 is on record as “dose-dependent right shifts”. Moreover, the “effect on capability of SHP2 to dephosphorylate pNPP” value in data set [2] is reported as “did not affect”. The cell growth result in the data set with Ba/F3 cells [3] is “significantly suppressed cell growth”. The “inhibition of colony-forming capability of SHP2 E76K-expressing progenitors” value in [4] is reported as “much more sensitive than control cells”. Also, the “proliferation of H596 cells” value in the data set with H596 cells (WT PTPN11) was “inhibited proliferation”. For the same compound, the “colony formation of JMML myeloid blasts” value in data set [5] is listed as “exquisitely sensitive”. The “type of inhibition (Lineweaver-Burk plot)” value at full length SHP2 (0, 10, 20 μM, Vmax decreased, Km increased) is “mixed type inhibitor”. In addition, the “inhibitory function in presence of Triton X-100” value at full length SHP2 (0.001% Triton X-100 in assay buffer) is “not decreased”. Besides, the “inhibition of SHP2 in presence of Triton X-100” value at full length SHP2 (0.01% Triton X-100) is reported as “diminished”. Also, on full length SHP2, the “inhibition of SHP2 phosphatase activity (qualitative)” value is “most active compound among the remaining compounds”. Moreover, the “1/SHP2 binding after extensive washing of enzyme-inhibitor complex” value on full length SHP2 (washing) is listed as “stable”. In addition, the “cell growth of PTPN11 E76K/+ MEFs” value in data set [6] is “significantly decreased cell growth”. Further, the “proliferation of WT MEFs” value in data set [6] (24, 48, 72 hours) was “markedly decreased”. Besides, the “proliferation of PTPN11-depleted MEFs” value in data set [6] (PTPN11 knockout) is listed as “did not show a significant effect”. Further, the “proliferation of H661 cells” value in the data set on H661 cells (PTPN11 N58S) is on record as “inhibited proliferation”. Further, in the data set on Ba/F3 cells [7], the “IL-3-induced activation (phosphorylation) of Erk, Akt, Jak2, Stat5” value is recorded as “inhibited”.
For the compound `CCOc1cc(O)c(C(=O)/C=C/c2ccc(Cl)cc2Cl)cc1CN1CCCCC1` [LY1], in the data set with cells, the toxicity in cells entry is “acute toxicity in cells”.
`CCOc1cc(O)c(C(=O)/C=C/c2ccc(Cl)cc2Cl)cc1CN1CCNCC1C` (stereo not drawn) [LY5]: the “inhibition of SHP1 relative to SHP2 (qualitative)” value against full length SHP1 is given as “inhibited the SHP1 phosphatase to a similar extent”. For the same compound, the “inhibition of SHP2 phosphatase activity (qualitative)” value on full length SHP2 was “good effects on SHP2”.
Take `CCOc1cc(O)c(C(=O)/C=C/c2ccc(Cl)cc2Cl)cc1CN(CC)CC` [LY3]: the “inhibition of SHP1 relative to SHP2 (qualitative)” value at full length SHP1 was “inhibited the SHP1 phosphatase to a similar extent”. For the same compound, the “inhibition of SHP2 phosphatase activity (qualitative)” value against full length SHP2 is “good effects on SHP2”.
With `CCOc1cc(O)c(C(=O)/C=C/c2ccc(Cl)cc2Cl)cc1CN1C[C@@H](O)C[C@@H]1C(C)=O` [LY7], the toxicity in cells result in the data set with cells is “acute toxicity in cells”.
